From ChEMBL document CHEMBL1811800, “The discovery of long-acting saligenin β₂ adrenergic receptor agonists incorporating hydantoin or uracil rings” (Bioorg Med Chem, 2011) come the findings set out here.

Series [1] addresses Beta-2 adrenergic receptor (Homo sapiens, UniProt P07550). Put plainly: Agonist activity at human adrenergic beta2 receptor expressed in CHO cells assessed as cAMP accumulation. The series is classed as functional, cell-based. (Changes in cAMP serve as a functional read-out for many G protein-coupled receptors.)
The test system of series [2] is Liver microsomes. Put plainly: Metabolic stability in human liver microsomes with 125 pmol/mL P450 assessed as compound turnover ratio at 5 uM after 30 mins by LC-MS method relative to verapamil. In kind it is ADME, Microsome. The following applies: 0.5 h.
Series [3] deals with Beta-1 adrenergic receptor (Homo sapiens, UniProt P08588). The experiment in a line: Agonist activity at human adrenergic beta1 receptor expressed in CHO cells assessed as cAMP accumulation. The series is classed as functional, cell-based.
The target in series [4] is Beta-3 adrenergic receptor (Homo sapiens, UniProt P13945). Put plainly: Agonist activity at human adrenergic beta3 receptor expressed in CHO cells assessed as cAMP accumulation. In kind it is functional, cell-based.
For series [5], the target named is Beta-2 adrenergic receptor (Cavia porcellus, UniProt Q8K4Z4). The experiment in a line: Agonist activity at adrenergic beta2 receptor in guinea pig trachea assessed as inhibition of electrically-stimulated contraction. The series is classed as functional.
Series [6] has as its system Cavia porcellus. Put plainly: Bronchodilatory activity against histamine-induced bronchospasm in guinea pig assessed as time taken for 50% recovery of bronchospasm at 10-fold EC90 administered via nebulizer. The series is classed as functional. The gist of the method:
(§1)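 Guinea pigs; agonist given as nebulised solution in dimethyl acetamide-saline vehicle at EC90 dose or 10-fold EC90 dose. Duration expressed as time to 50% recovery.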

Series [7] deals with Cavia porcellus. Put plainly: Bronchodilatory activity against histamine-induced bronchospasm in guinea pig assessed as time taken for 50% recovery of bronchospasm at EC90 administered via nebulizer. In kind it is functional. In a few lines:
as §1

Series [8] is described as follows: Half life in Beagle dog at 0.052 mg/kg, iv by LC-MS/MS. The series is classed as ADME, organism-based, Canis lupus familiaris. The following applies: in vivo. More on the design: dose 0.052 mg/kg, route intravenous. The gist of the method:
(§2)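 Female beagle dogs (n = 2), fasted 18 h, crossover design. Oral 0.25 mg base/kg by gavage in DMSO-PEG 200-distilled water (5:30:65); iv 0.052 mg base/kg via cephalic vein in DMSO-PEG 200-saline (10:45:45). Jugular blood sampled 0.03 (iv only) to 8 h. Plasma assayed by LC–MS/MS; noncompartmental parameters.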

Series [9] can be described thus: Half life in Han Wistar rat at 0.25 mg/kg, iv by LC-MS/MS. The series is classed as ADME, organism-based. More on the design: dose 0.25 mg/kg, route intravenous. To be noted: in vivo. The gist of the method: (§3)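 Male Han Wistar rats, fasted 18 h. Oral dose 2.0 mg base/kg by gavage in DMSO-PEG 200-distilled water (5:30:65); iv dose 0.25 mg base/kg via tail vein in DMSO-PEG 200-saline (10:45:45). Blood sampled 0.03 (iv only) to 8 h post dose, n = 2 animals/time-point. Plasma assayed by LC–MS/MS; parameters from noncompartmental analysis.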

Series [10] can be described thus: Volume of distribution at steady state in Beagle dog at 0.052 mg/kg, iv by LC-MS/MS. In kind it is ADME, organism-based, Canis lupus familiaris. More on the design: dose 0.052 mg/kg, route intravenous. To be noted: in vivo, read-out: Vdss. In a few lines:
as §2

The test system of series [11] is Cavia porcellus. Put plainly: Bronchodilatory activity against histamine-induced bronchospasm in guinea pig administered via nebulizer. In kind it is functional. In a few lines:
as §1

Series [12] can be described thus: Plasma clearance in Han Wistar rat at 0.25 mg/kg, iv by LC-MS/MS. The series is classed as ADME, organism-based. On the set-up: dose 0.25 mg/kg, route intravenous. In a few lines:
as §3

Series [13] is described as follows: Stability of the compound in methanol assessed as formation of methyl ester of N-({[3-(4-{[6-({(2R)-2-Hydroxy-2-[4-hydroxy-3-(hydroxy methyl)phenyl]ethyl}amino) hexyl]oxy}butyl)phenyl]amino} carbonyl)glycine acetate.
Series [14] can be described thus: Oral bioavailability in Beagle dog at 0.25 mg/kg by LC-MS/MS. In kind it is ADME, organism-based, Canis lupus familiaris. The following applies: in vivo. In a few lines:
as §2

Series [15] has as its system Liver microsomes. Put plainly: Metabolic stability of the compound in human liver microsomes assessed as formation of N-({[3-(4-{[6-({(2R)-2-Hydroxy-2-[4-hydroxy-3-(hydroxy methyl)phenyl]ethyl}amino) hexyl]oxy}butyl)phenyl]amino} carbonyl)glycine acetate. In kind it is ADME, Microsome. In a few lines:
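Incubated at 25 µM with human liver microsomes (and hepatocytes). Samples mixed with equal volume acetonitrile, centrifuged; supernatant analysed by reverse-phase gradient LC with electrospray MS detection for metabolites.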
In general terms: Microsomes from liver hold many membrane-bound enzymes, among them those of drug oxidation.

The nature of series [16]: Stability of the compound in solid state at 4 degC after 18 days. In kind it is physicochemical. To be noted: 432 h.
The nature of series [17]: Cmax in Beagle dog at 0.25 mg/kg, po by LC-MS/MS. The following applies: in vivo. On the set-up: dose 0.25 mg/kg, route oral. In kind it is ADME, organism-based, Canis lupus familiaris. In a few lines:
as §2

Series [18] can be described thus: Volume of distribution at steady state in Han Wistar rat at 0.25 mg/kg, iv by LC-MS/MS. The series is classed as ADME, organism-based. More on the design: dose 0.25 mg/kg, route intravenous. The following applies: in vivo, read-out: Vdss. The gist of the method: as §3
The nature of series [19]: Plasma clearance in Beagle dog at 0.052 mg/kg, iv by LC-MS/MS. On the set-up: dose 0.052 mg/kg, route intravenous. In kind it is ADME, organism-based, Canis lupus familiaris. The gist of the method:
as §2

Series [20] can be described thus: Oral bioavailability in Han Wistar rat at 2.0 mg/kg by LC-MS/MS. The series is classed as ADME, organism-based. To be noted: in vivo. The gist of the method: as §3

Sequence of Beta-1 adrenergic receptor (P08588 whole entry): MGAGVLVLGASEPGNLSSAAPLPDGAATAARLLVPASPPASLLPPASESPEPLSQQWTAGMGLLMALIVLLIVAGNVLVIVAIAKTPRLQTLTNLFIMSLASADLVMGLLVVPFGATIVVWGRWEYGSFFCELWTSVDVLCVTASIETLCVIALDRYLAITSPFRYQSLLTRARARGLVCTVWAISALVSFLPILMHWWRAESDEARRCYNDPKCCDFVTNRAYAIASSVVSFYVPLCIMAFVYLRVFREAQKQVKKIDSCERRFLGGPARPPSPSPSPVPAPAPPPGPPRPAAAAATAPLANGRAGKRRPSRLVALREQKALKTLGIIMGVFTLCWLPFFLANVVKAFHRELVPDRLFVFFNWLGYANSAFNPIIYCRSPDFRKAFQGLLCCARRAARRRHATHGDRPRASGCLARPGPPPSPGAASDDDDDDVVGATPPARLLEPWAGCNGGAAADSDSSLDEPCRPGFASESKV
Sequence of Beta-2 adrenergic receptor (Cavia porcellus, UniProt Q8K4Z4) (Q8K4Z4 whole entry): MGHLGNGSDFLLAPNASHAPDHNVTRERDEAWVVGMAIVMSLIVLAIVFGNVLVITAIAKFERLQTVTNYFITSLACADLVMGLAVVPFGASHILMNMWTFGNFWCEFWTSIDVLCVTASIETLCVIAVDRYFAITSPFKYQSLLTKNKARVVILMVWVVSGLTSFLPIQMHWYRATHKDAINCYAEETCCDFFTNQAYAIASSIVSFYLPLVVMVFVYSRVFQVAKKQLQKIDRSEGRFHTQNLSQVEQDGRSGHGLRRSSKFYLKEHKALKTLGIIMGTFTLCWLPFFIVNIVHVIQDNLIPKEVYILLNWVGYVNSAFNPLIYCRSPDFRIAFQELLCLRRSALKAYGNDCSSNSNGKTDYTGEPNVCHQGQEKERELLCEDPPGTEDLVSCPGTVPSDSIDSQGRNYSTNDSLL
Sequence of Beta-2 adrenergic receptor (Homo sapiens, UniProt P07550) (P07550 whole entry): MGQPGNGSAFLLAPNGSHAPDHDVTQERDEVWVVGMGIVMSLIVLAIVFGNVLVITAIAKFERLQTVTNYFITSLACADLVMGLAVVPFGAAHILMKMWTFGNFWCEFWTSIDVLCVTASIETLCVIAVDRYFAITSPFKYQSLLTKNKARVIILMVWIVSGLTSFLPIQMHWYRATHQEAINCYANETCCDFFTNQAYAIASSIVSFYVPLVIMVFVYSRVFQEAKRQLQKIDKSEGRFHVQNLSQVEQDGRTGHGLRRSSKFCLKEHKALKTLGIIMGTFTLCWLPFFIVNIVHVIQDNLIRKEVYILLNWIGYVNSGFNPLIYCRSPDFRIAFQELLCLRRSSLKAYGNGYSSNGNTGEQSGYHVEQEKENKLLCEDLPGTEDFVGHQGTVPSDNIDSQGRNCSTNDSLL
Sequence of Beta-3 adrenergic receptor (P13945 whole entry): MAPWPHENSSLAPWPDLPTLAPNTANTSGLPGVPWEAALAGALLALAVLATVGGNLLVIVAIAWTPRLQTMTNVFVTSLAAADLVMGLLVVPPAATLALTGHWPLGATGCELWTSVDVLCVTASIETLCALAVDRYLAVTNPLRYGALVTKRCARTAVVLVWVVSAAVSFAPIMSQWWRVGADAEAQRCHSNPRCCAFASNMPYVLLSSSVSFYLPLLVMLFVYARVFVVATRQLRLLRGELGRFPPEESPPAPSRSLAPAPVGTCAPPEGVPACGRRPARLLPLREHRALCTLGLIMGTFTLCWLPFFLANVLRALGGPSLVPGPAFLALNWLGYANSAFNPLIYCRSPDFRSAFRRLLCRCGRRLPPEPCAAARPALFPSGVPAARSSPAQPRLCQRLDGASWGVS

By EC50 is commonly meant the concentration giving half of the maximal effect. As to `CC(=O)O.CC1(C)NC(=O)N(c2cccc(CCCCOCCCCCCNC[C@H](O)c3ccc(O)c(CO)c3)c2)C1=O`, the figures for the EC50 in [1], in series [3] and in series [4] were 0.000794 µM, 0.2 µM and 0.0631 µM, respectively. For the same molecule, in the series with Liver microsomes [2], the Ratio is recorded as 0.48.
The like results for `CC(=O)O.O=C1CNC(=O)N1c1ccc(CCCCOCCCCCCNC[C@H](O)c2ccc(O)c(CO)c2)cc1` were, in that order, 0.002 µM, 0.0794 µM, 0.0316 µM and 0.3.
For `O=C(O)CNC(=O)Nc1cccc(CCCCOCCCCCCNC[C@H](O)c2ccc(O)c(CO)c2)c1` [listing 1 of 2 here], in that order: 0.001 µM, 0.126 µM, 0.1 µM and 0.55.
For `CC(=O)O.O=C1CN(Cc2cccc(CCCCOCCCCCCNC[C@H](O)c3ccc(O)c(CO)c3)c2)C(=O)N1`, in that order: 0.000631 µM, 0.0794 µM, 0.0631 µM and 0.75.
For the molecule `O=c1ccn(-c2cccc(CCCCOCCCCCCNC[C@H](O)c3ccc(O)c(CO)c3)c2)c(=O)[nH]1`, the values for the EC50 in series [1], in [3] and in [4] were 0.00126 µM, 0.0501 µM and 0.0501 µM, respectively.
For the molecule `CC(=O)O.NC(=O)CN1C(=O)CN(c2cccc(CCCCOCCCCCCNC[C@H](O)c3ccc(O)c(CO)c3)c2)C1=O`, the EC50 in [1] was 0.000251 µM; in series [3], 0.158 µM; in [4] it was 0.0794 µM. Moreover, in the series with Liver microsomes [2], the Ratio was 0.91.
On to `O=C(O)CNC(=O)Nc1cccc(CCCCOCCCCCCNC[C@H](O)c2ccc(O)c(CO)c2)c1` [listing 2 of 2 here], for which the EC50 in [5] is 0.001 µM.
Consider `O=C1CNC(=O)N1c1ccccc1CCCCOCCCCCCNC[C@H](O)c1ccc(O)c(CO)c1`, for which the EC50 was 0.00251 µM in [1], 0.2 µM in [3] and 0.2 µM in series [4]. In the series on Liver microsomes [2], the Ratio is listed as 0.46.
Regarding `O=c1cc[nH]c(=O)n1-c1cccc(CCCCOCCCCCCNC[C@H](O)c2ccc(O)c(CO)c2)c1` [listing 1 of 2 here], the EC50 was 0.000794 µM in series [1], 0.251 µM in series [3] and 0.398 µM in series [4].
Turning to `CC(=O)O.O=C1CNC(=O)N1Cc1cccc(CCCCOCCCCCCNC[C@H](O)c2ccc(O)c(CO)c2)c1`, the EC50 was 0.00126 µM in [1], 0.126 µM in [3] and 0.0398 µM in [4]. Besides, the Ratio in the series with Liver microsomes [2] turned out to be 1.62.
Turning to `O=c1cc[nH]c(=O)n1-c1cccc(CCCCOCCCCCCNC[C@H](O)c2ccc(O)c(CO)c2)c1` [listing 2 of 2 here], the concentration giving a half-maximal response (EC50) in series [5] is 0.0002 µM.
A word on the half-life: it is the time in which the quantity being followed falls by half. A low value points to rapid decline. Usually EC90 stands for the concentration needed for an effect of 90%. Higher therefore signals a need for much substance. For orientation: clearance means the volume of plasma or blood freed of the substance per unit of time. What is called bioavailability is dose-corrected exposure relative to a reference, in per cent. The low end stands for poor availability, the high end for good availability. By Cmax is commonly meant the peak of the concentration-time curve. With `CC(=O)O.O=C1CNC(=O)N1c1cccc(CCCCOCCCCCCNC[C@H](O)c2ccc(O)c(CO)c2)c1`, the values for the Time in the series with Cavia porcellus [6] and in the series with Cavia porcellus [7] were 18 h and 12 h, respectively. Also, the EC50 in [1] is 0.000631 µM; in [3] it was 0.0794 µM; in series [5] it was 0.000794 µM; in series [4], 0.1 µM. The half-life is 2 h in series [8] and 0.3 h in series [9]. Besides, the Vd is 0.8 L/kg in series [10] and 2 L/kg in [18]. This molecule also came in with an EC90 in the series with Cavia porcellus [11] of 25 µM. Moreover, the clearance stood at 120 mL/min/kg in series [12] and 13 mL/min/kg in [19]. Also, the Stability result (in [13]; in the series on Liver microsomes [15]; in series [16]) was “Unstable” each time. Further, in the series with Liver microsomes [2], the Ratio amounted to 0.86. For the same molecule, the values for the bioavailability in [14] and in [20] were 5% and 2%, respectively. The Cmax in series [17] was determined as 12 ng/mL.
Turning to `OCc1cc(C(O)CNCCCCCCOCCCCc2ccccc2)ccc1O` (stereo unspecified) [SALMETEROL], the EC90 in the series with Cavia porcellus [11] is 50 µM. Besides, in series [5], the EC50 was 0.00501 µM.
In the case of `CC(=O)O.O=C1CN(c2cccc(CCCCOCCCCCCNC[C@H](O)c3ccc(O)c(CO)c3)c2)C(=O)N1`, the EC50 in series [1] was 0.00251 µM; in [3] it was 0.2 µM; in series [5] it was 0.00251 µM; in series [4], 0.316 µM. Besides, the Ratio in the series on Liver microsomes [2] came out at 0.4.
In the case of `O=C1NC(=O)N(Cc2cccc(CCCCOCCCCCCNC[C@H](O)c3ccc(O)c(CO)c3)c2)C1=O`, the EC50 in [1] is 0.000794 µM; in series [3] it was 0.0501 µM; in series [4], 0.0251 µM.
